Experimental data: paper PMC6500982 (Cancer Science, 2019)
Entries after “also recorded” stand apart in the source; their conditions may differ.

Experiments:
[1] = Pharmacokinetics of plasma tirabrutinib, Cycle 1 Day 1 and Day 28; assay type: in vivo, human
[2] = B‐cell NHL, European phase I study; cited from earlier work
[3] = test system: relapsed/refractory B‐cell NHL and CLL; test: Efficacy; assay type: in vivo, human; details: for Partial response (VGPR or PR): includes lymphocytosis assessed as modified PR
Method in brief: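 Open-label, multicenter, non-randomised study in Japanese adults (≥20 y) with relapsed/refractory B-cell NHL (DLBCL, MCL, FL, MZL, WM/LPL) or CLL/SLL. Oral test compound was given at 160, 320 or 480 mg QD, or 300 mg BID, until progression, unacceptable AEs or consent withdrawal. Best response was graded per International Workshop Criteria for NHL, WM and CLL. ORR was CR plus PR, including PR with residual lymphocytosis, with Clopper–Pearson 95% CIs. Analysis included all patients receiving ≥1 dose.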

[4] = test system: TMD8 transplanted mouse tumor model; details: cited from earlier work
[5] = target: Bruton's tyrosine kinase (BTK) (Homo sapiens, UniProt Q06187); assay type: in vivo
Method in brief: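 PBMCs isolated from blood drawn pre-dose and 2 hours post-dose on Cycle 1 Day 1 were analysed by western blot with anti-pBTK, anti-BTK and anti-β-actin antibodies. pBTK band intensity was quantified by imaging analyzer, normalised to β-actin, and expressed relative to the pre-dose Day 1 level (set as 100%).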

[6] = DLBCL, 3 patients who received 300 mg BID

Sequence of Bruton's tyrosine kinase (BTK) (Q06187 whole entry): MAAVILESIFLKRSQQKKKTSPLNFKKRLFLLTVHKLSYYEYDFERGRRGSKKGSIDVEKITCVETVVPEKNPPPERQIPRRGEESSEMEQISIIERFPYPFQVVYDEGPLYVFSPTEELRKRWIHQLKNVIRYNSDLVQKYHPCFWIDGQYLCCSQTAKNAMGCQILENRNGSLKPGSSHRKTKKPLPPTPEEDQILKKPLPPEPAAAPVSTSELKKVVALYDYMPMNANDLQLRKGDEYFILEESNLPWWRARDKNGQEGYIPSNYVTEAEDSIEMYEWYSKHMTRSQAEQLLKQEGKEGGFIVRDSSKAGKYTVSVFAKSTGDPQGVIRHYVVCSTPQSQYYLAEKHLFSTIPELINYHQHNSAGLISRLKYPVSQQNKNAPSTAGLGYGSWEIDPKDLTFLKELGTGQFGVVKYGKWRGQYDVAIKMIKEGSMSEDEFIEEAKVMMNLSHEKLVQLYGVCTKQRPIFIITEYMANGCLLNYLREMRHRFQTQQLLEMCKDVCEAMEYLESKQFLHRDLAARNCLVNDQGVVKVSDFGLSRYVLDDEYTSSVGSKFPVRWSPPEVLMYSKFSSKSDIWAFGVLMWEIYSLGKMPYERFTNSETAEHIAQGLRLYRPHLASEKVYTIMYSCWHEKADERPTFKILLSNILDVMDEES

SMILES: CC#CC(=O)N1CC[C@@H](n2c(=O)n(-c3ccc(Oc4ccccc4)cc3)c3c(N)ncnc32)C1 [tirabrutinib]
- Pharmacokinetics linearity ([1]; 160 mg QD to 300 mg BID): linear
- Increase in Cmax and AUC with dose ([1]; 160 to 480 mg QD): increased in a dose‐dependent manner
- Arithmetic mean trough plasma concentration, 300 mg BID vs 480 mg QD ([1]; C1D28): 3.2 fold
- Accumulation following multiple doses ([1]; Day 28 vs Day 1): little accumulation
- Tolerability observed up to (dose) [2]: up to 480 mg once daily (QD)
- Complete response (CR, CRu, CRi) ([3]; 160 mg QD N = 3): 1 (33.3) n (%)
- Overall response (CR, CRu, CRi, VGPR or PR) ([3]; 160 mg QD N = 3): 3 (100.0) n (%)
- Partial response (VGPR or PR) ([3]; 160 mg QD N = 3): 2 (66.7) n (%)
- Complete response (CR, CRu, CRi) ([3]; 300 mg BID N = 7): 3 (42.9) n (%)
- Overall response (CR, CRu, CRi, VGPR or PR) ([3]; 300 mg BID N = 7): 4 (57.1) n (%)
- Partial response (VGPR or PR) ([3]; 300 mg BID N = 7): 1 (14.3) n (%)
- Complete response (CR, CRu, CRi) ([3]; 320 mg QD N = 3): 2 (66.7) n (%)
- Overall response (CR, CRu, CRi, VGPR or PR) ([3]; 320 mg QD N = 3): 3 (100.0) n (%)
- Partial response (VGPR or PR) ([3]; 320 mg QD N = 3): 1 (33.3) n (%)
- Complete response (CR, CRu, CRi) ([3]; 480 mg QD N = 4): 0 (.0) n (%)
- Overall response (CR, CRu, CRi, VGPR or PR) ([3]; 480 mg QD N = 4): 3 (75.0) n (%)
- Partial response (VGPR or PR) ([3]; 480 mg QD N = 4): 3 (75.0) n (%)
- Median progression‐free survival ([3]; Cohort 3 (480 mg QD)): 109 days
- Median progression‐free survival ([3]; Cohorts 1, 2 and 4): not estimable
- Number of CR ([3]; DLBCL (5 patients)): 2
- Best overall response CR, number of patients [3, 6]: 2 patients
- Best overall response stable disease, number of patients [3, 6]: 1 patient
- Number of CR ([3]; FL (5 patients)): 1
- Number of CR ([3]; MCL (4 patients)): 3
- Complete response (CR, CRu, CRi) ([3]; Total N = 17): 6 (35.3) n (%)
- Overall response (CR, CRu, CRi, VGPR or PR) ([3]; Total N = 17): 13 (76.5) n (%)
- Partial response (VGPR or PR) ([3]; Total N = 17): 7 (41.2) n (%)
- Overall response rate (≥PR) ([3]; all patients (13/17)): 76.5%
- Patients with early response within 1 month after beginning of treatment ([3]; of 13 patients who achieved PR or more): 8 patients
- Cytostatic properties in vivo [4]: cytostatic properties
- Expression level of pBTK in PBMC ([5]; 11 patients with confirmed basal pBTK expression, doses ≥160 mg QD): suppressed the expression level of pBTK in all 11 patients; also recorded: fully suppressed
- pBTK suppression ([5]; patients other than the CLL patient, 2 hours post–dose on Day 1 of Cycle 1): Complete suppression
